{"source": "BindingDB's records for doi:10.1016/j.ejmech.2016.05.060", "about": "(Xi'An Jiaotong University, 2016)", "key": {"[1]": {"target": "T1, M-phase inducer phosphatase 2 (Homo sapiens, UniProt P30305)", "T1 sequence (P30305 whole entry)": "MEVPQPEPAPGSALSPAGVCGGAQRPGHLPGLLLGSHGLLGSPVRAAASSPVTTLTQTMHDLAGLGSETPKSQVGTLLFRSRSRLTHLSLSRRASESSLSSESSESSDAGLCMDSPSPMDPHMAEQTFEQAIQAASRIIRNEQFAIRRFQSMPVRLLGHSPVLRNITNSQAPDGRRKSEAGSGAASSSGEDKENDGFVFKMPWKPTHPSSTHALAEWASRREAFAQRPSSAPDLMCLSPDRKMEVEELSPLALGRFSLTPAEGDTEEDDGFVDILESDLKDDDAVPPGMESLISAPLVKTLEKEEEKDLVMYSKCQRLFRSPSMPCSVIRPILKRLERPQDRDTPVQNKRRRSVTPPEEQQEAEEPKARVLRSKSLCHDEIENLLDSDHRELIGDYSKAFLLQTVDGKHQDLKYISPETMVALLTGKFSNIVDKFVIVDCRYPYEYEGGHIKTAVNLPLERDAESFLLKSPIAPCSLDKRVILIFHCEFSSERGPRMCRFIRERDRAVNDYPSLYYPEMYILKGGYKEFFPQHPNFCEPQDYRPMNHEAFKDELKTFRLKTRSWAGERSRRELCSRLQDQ", "assay": "Inhibition of human recombinant GST-tagged CDC25B assessed as reduction in dephosphorylation of florigenic phosphatase substrate preincubated for 1 hr followed by substrate addition measured after 1 hr by fluorescence assay", "outline": "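Purified GST-CDC25B fusion protein was preincubated with compound for 1 h, then fluorescein diphosphate ([…]) was added. Fluorescence was read within the linear range of the reaction after 1 h at room temperature. Na₃VO₄ served as positive control and DMSO as negative control.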"}, "[2]": {"target": "T2, Tyrosine-protein phosphatase non-receptor type 1 (Homo sapiens, UniProt P18031)", "T2 sequence (P18031 whole entry)": "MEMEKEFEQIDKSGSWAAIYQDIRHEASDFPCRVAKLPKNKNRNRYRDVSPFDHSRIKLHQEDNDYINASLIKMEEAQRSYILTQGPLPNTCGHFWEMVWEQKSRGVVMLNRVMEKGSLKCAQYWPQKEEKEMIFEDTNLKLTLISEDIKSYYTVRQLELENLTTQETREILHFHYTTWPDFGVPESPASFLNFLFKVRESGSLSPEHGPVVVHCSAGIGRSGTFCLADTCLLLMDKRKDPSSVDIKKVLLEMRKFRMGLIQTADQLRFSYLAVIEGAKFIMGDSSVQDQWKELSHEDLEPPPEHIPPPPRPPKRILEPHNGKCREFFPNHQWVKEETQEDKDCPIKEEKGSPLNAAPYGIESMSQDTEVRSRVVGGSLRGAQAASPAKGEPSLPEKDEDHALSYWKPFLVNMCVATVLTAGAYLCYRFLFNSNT", "assay": "Inhibition of human recombinant GST-tagged PTP1B catalytic domain expressed in Escherichia coli BL21-Conden plus (DE3) using pNPP as substrate"}}, "data": [{"smiles": "CCOC(=O)c1c(C)[nH]c(/C=C2\\S/C(=N\\c3cccc(F)c3)N(c3cccc(F)c3)C2=O)c1C", "values": [{"measurement": "IC50", "setting": "[1]", "value": 3.39, "unit": "µM"}, {"measurement": "IC50", "setting": "[2]", "value": 6.83, "unit": "µM"}]}, {"smiles": "CCOC(=O)c1c(C)[nH]c(/C=C2\\S/C(=N/O)N(C(C)C)C2=O)c1C", "values": [{"measurement": "IC50", "setting": "[1]", "value": 5.83, "unit": "µM"}]}, {"smiles": "CCOC(=O)c1c(C)[nH]c(/C=C2\\S/C(=N\\c3ccccc3)N(c3ccccc3)C2=O)c1C", "values": [{"measurement": "IC50", "setting": "[2]", "value": 8.66, "unit": "µM"}]}, {"smiles": "CCOC(=O)c1c(C)[nH]c(/C=C2\\S/C(=N\\c3ccccc3F)N(c3ccccc3F)C2=O)c1C", "values": [{"measurement": "IC50", "setting": "[1]", "value": 3.66, "unit": "µM"}]}, {"smiles": "[O]=[V]([OH])([OH])[OH]", "values": [{"measurement": "IC50", "setting": "[1]", "value": 0.91, "unit": "µM"}]}, {"smiles": "CCOC(=O)c1c(C)[nH]c(/C=C2\\S/C(=N\\c3ccc(OC)cc3)N(c3ccc(OC)cc3)C2=O)c1C", "values": [{"measurement": "IC50", "setting": "[1]", "value": 2.74, "unit": "µM"}]}, {"smiles": "CCOC(=O)c1c(C)[nH]c(/C=C2\\S/C(=N\\c3ccc(F)cc3)N(c3ccc(F)cc3)C2=O)c1C", "values": [{"measurement": "IC50", "setting": "[1]", "value": 2.87, "unit": "µM"}, {"measurement": "IC50", "setting": "[2]", "value": 6.09, "unit": "µM"}]}, {"smiles": "CC(C)N1C(=O)/C(=C/c2ccc(OCCN(C)c3ccccn3)cc2)S/C1=N\\O", "values": [{"measurement": "IC50", "setting": "[1]", "value": 2.47, "unit": "µM"}]}]}
